Measured values: ChEMBL document CHEMBL5154854, “Identification of a Vitamin-D Receptor Antagonist, MeTC7, which Inhibits the Growth of Xenograft and Transgenic Tumors In Vivo” (J Med Chem, 2022)

Molecular target: T1, Vitamin D3 receptor (Homo sapiens) (UniProt P11473)
T1 sequence (whole entry): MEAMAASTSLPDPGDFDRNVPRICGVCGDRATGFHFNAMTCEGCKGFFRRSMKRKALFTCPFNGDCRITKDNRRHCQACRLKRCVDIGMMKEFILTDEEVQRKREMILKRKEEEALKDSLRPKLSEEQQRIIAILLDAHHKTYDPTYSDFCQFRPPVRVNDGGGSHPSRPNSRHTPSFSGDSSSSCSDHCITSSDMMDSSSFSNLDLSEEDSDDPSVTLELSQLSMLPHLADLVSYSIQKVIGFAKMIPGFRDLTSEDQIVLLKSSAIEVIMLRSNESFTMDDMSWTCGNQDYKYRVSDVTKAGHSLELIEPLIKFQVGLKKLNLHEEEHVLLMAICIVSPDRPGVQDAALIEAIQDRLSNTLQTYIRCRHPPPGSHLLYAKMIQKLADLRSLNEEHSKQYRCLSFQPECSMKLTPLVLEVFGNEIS
Assay: Antagonist activity at VDR LBD (unknown origin) using Alexa Fluor 647-labeled SRC2-3 as substrate incubated for 2 hrs in presence of calcitriol by fluorescence polarization assay
Summary of the method: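 VDR-LBD (0.1 μM) with Alexa Fluor 647-labelled SRC2-3 (17.5 nM) and 10 nM 1,25(OH)2D3 in 25 mM PIPES, 50 mM NaCl, 0.01% NP-40, pH 6.75. Compounds were serially diluted 1:2 from 10 mM DMSO stocks and incubated 2 h. Polarization was read at 635/685 nm. Three independent experiments in quadruplicate; IC50 by variable-slope nonlinear regression.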

- Activity: > 100 µM
Structure (SMILES): CC(C)CCC[C@@H](C)[C@H]1CC[C@H]2C3=CC=C4C[C@@H](O)CC[C@]4(C)[C@H]3CC[C@]12C
